Screening results deposited in PubChem by several laboratories.
ZTA DNA inh = blocks Epstein-Barr virus ZTA, an EBNA-1 counter-screen; ZTA-DNA binding, fluorescence polarization; P03206; actives 0.15% (n = 320,000); inhibition, % at 11 µM; in the data active = inhibition above about 33%
EBV gp42 block = inhibitors of Epstein-Barr virus glycoprotein 42 | Fluorescence polarization binding assay, mP read-out | inhibition, % (tested at 21.74 µM) | actives 0.42% (n = 220,000) | AID 1085; in the data active = inhibition above about 50%
Target sequence (Q1HVG2 whole entry, looked up): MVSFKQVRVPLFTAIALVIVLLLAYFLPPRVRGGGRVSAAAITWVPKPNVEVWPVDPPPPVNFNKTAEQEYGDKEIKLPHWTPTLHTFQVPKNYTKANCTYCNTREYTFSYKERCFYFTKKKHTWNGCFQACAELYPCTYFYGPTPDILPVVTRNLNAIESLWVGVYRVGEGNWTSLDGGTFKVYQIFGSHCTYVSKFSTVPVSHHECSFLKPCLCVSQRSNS
NS3 helicase inh = inhibitors of Hepatitis C virus NS3 helicase; NS3 helicase DNA unwinding, Cy5 molecular beacon fluorescence; inhibition, % at 10.9 µM; actives 0.56% (n = 290,000);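 active = inhibition above the mean of all tested compounds plus 3 SD, set per campaign, cut at about 35% in these data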;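 also: 0% = DMSO wells and 100% = thioflavine S control wells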
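System: Hepatitis C virus NS3 helicase domain fragment enzyme | Reagent: Annealed dual-labelled DNA beacon duplex, ATP-started | Compound dosing: 10.9 µM single point, 0.8% DMSO | Incubation: 1 h reaction at 25 °C, ATP-initiated | Technique: Cy5 fluorescence | Evaluation: Percent inhibition from t60/t0 fluorescence ratio | Benchmarks: Low DMSO, high thioflavine S at 110 µM | Replication: Singlicate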
EBNA-1 inh = blocks EBNA-1 binding to DNA | EBNA-1 DNA binding, fluorescence polarization | inhibition, % at 14.8 µM | actives 0.34% (n = 300,000); in the data active = inhibition above about 28%
MEX-5 binding = C. elegans MEX-5 TCR-2 RNA binding activity. actives 0.38% (n = 300,000). Q9XUB2. activity score (negative = inhibition of binding), % at 10 µM. AID 1832. MEX-5/FITC-TCR2 RNA binding, fluorescence polarization; stronger effect = lower value;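 active = inhibition past about -25% in most replicates, and total fluorescence under double the plate's negative control median, limit read from the data; inconclusive = replicates evenly split on the limit, or fluorescence at least double controls; inactive = too little inhibition in most replicates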;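 also: 0% = DMSO and -100% = 5 µM competing unlabeled TCR2 RNA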
Target sequence (Q9XUB2 whole entry, looked up): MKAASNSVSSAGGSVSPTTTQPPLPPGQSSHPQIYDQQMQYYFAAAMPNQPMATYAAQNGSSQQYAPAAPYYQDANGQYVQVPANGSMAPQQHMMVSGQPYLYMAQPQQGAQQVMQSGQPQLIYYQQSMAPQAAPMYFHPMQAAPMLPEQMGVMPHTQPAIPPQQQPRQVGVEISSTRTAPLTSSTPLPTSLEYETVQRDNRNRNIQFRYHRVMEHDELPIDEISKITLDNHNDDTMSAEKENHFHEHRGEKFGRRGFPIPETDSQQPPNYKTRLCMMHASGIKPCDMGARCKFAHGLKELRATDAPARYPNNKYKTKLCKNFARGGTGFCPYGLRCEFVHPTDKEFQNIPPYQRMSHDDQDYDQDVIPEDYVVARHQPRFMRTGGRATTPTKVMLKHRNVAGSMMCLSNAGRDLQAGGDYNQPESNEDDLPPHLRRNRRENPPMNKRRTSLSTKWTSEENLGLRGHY
core dimer inh = HCV core protein dimerization inhibition; TR-FRET GST/Flag-core106 dimerization, 1536-well; inhibition, % at 5 µM; actives 0.33% (n = 300,000); AID 1899;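 active = inhibition above the mean of all tested compounds plus 3 SD, set per screening campaign, cut at about 45% in these data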
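Assay system: Tagged HCV core106 pair (GST and Flag) | Buffer or medium: KF-containing HEPES buffer, pH 7.45, DTT, CHAPS, BSA | Also added: Eu donor and XL665 acceptor anti-tag antibodies | Dosing: One concentration, 5 µM, in 0.5% DMSO | Timing: 4 h at 22.5 °C | Technique: TR-FRET 671 and 617 nm emission | Repeats: Singlicate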
* hit, by the source's call; ? = inconclusive; . = not tested or not shown; + = active, no number. This is a sample that favours compounds with a hit; in the whole collection about 1.7% have one here.

SMILES	ZTA DNA inh	EBV gp42 block	NS3 helicase inh	EBNA-1 inh	MEX-5 binding	core dimer inh
COc1ccccc1C(=O)NN(C)C1=NS(=O)(=O)c2ccccc21	-7.9	.	-15.1	1.7	-0.7	1.1
COc1cc(S(=O)(=O)Nc2ccccc2C(=O)N2CCCCC2)ccc1NC(C)=O	10.3	.	.	.	.	.
CC1(C)Cc2c(C#N)c(N3CCN(C(=O)c4ccco4)CC3)nc(-c3ccco3)c2CS1	0.1	0.8	23.0	-4.3	1.8	72.0*
O=C(/C=C/N1CCOCC1)c1ccc(-c2ccccc2)cc1	-16.1	-11.3	14.7	4.5	-35.2*	4.4
CCOc1ccc(NC(=O)c2cc3c(C)nc4ccccc4c3o2)cc1	-9.2	55.0*	0.6	-2.6	-3.7	-15.4
O=C(O)c1cccc(S(=O)(=O)Nc2cc(Cl)ccc2Cl)c1	-1.0	-10.7	-5.6	8.1	-1.5	-6.3
CCC(=O)Nc1ccc2ccccc2c1	5.3	-14.5	0.7	4.8	2.0	-2.1
O=C(O)c1ccccc1C(=O)c1cccc2ccccc12	7.3	.	10.2	5.9	2.2	5.5
Cc1cc(C)c(-c2csc(NC(=O)C3=NN(c4ccccc4)C(=O)CC3)n2)c(C)c1	-13.2	-10.7	8.6	-4.7	1.4	46.2*
Cc1nc2ccc(NC(=O)c3ccc(C)c(S(=O)(=O)N4CCOCC4)c3)cc2s1	23.0	.	.	.	.	.
COc1cc(Cl)c(NC2=CC(=O)C(=O)c3ccccc32)c(OC)c1	7.0	.	.	.	.	.
NS(=O)(=O)c1ccc(Nc2nc(-c3ccc(O)cc3O)cs2)cc1	-1.1	0.1	-9.3	8.0	-44.6*	-14.9
CCOc1ccccc1N1CCN(C(=O)Nc2ccc(Cl)c(Cl)c2)CC1	11.5	-13.7	4.5	6.7	1.5	12.8
CN(C)c1ccc2nc3ccc(=[N+](C)C)cc-3sc2c1	.	-5.5	30.9	+	-32.8*	-92.8
CCC(/C=C1\Sc2ccc(OC)cc2N1CC)=C\c1sc2ccc(OC)cc2[n+]1CCCS(=O)(=O)[O-]	104.3*	-2.3	7.8	56.4*	-9.8	-368.1
COc1cccc(Nc2ncccc2C(=O)NCc2ccccc2)c1	.	67.8*	-15.9	.	.	.
c1ccc(-c2nnc(-c3ccccn3)nn2)nc1	-9.0	.	.	3.1	-41.6*	-8.2
O=c1[nH]c(CSc2ncccn2)nc2c1cnn2-c1ccccc1	-5.5	0.9	3.1	-10.1	-26.4*	4.1
CN1/C(=C\C=Nc2ccc3ccccc3c2)C(C)(C)c2ccccc21	8.0	-61.2	8.0	-11.3	.	-5.0
Cc1ccc(N=Cc2nc(-c3ccc(C)cc3)oc2O)cc1	.	-19.0	14.7	.	-42.4*	.
CCCC(O)(c1ccc(CC)cc1)C(CN1CCOCC1)c1ccccc1 (stereo unspecified)	.	.	-22.6	.	0.8	.
O=C(CSc1nnc(-c2ccc(O)cc2)o1)Nc1cccc(O)c1	-0.5	.	1.1	-13.9	1.1	-7.9
CCCCCCn1c(=O)[nH]c2nc3cc(N)c(C)cc3nc2c1=O	.	148.3*	45.4*	.	.	.
Cn1ncc2c(NNC(=O)Cc3ccccc3)ncnc21	2.0	-10.3	-2.4	7.8	-34.7*	0.0
COC(OC)c1ccnc(-c2ccc(OC(=O)c3cccs3)cc2)n1	6.6	58.9*	-15.8	-0.5	2.8	0.6
SMILES	ZTA DNA inh	EBV gp42 block	NS3 helicase inh	EBNA-1 inh	MEX-5 binding	core dimer inh
Cc1cc(/C=N/NC(=O)c2ccncc2)c(C)n1-c1ccccc1	0.1	2.4	12.6	-8.8	-4.3	-1.9
NC(=O)CN1C(=O)NC2(CCCc3sccc32)C1=O (stereo unspecified)	-7.2	.	16.1	-4.5	2.6	-7.7
CCc1nnc(NCC(=O)N2CCc3ccccc32)s1	-9.6	-28.8	12.6	1.6	0.8	88.2*
O=C(O)c1cccnc1SCc1ccc([N+](=O)[O-])cc1	19.6	.	3.1	7.2	0.1	-0.3
CC(C)(C)c1cc[n+](C2=C([O-])c3ccccc3C(=O)/C2=N\S(=O)(=O)c2ccccc2)cc1	2.9	3.1	-0.3	2.4	-2.8	-11.1
CCc1nnc(NC(=O)C2Cc3ccccc3CN2S(=O)(=O)c2cccs2)s1 (stereo unspecified)	15.3	-1.0	-2.6	0.8	3.2	59.2*
Fc1ccc(N=c2ssnc2Cl)c(F)c1	0.4	-20.5	5.0	0.1	-29.8*	7.9
CC(C)CSC1=NSC2=NC(=O)/C(=C\c3coc4ccccc4c3=O)C(=N)N12	0.0	103.6*	32.6	4.7	?	3.8
Cc1cc(NC(=O)c2cc(-c3ccncc3)nc3c(C)cccc23)no1	12.6	-3.3	-3.0	-3.8	-2.3	54.1*
O=C1C=C(c2cccc(CO)c2)C[C@@H](c2ccc(Cl)cc2)C1	-1.0	.	.	.	.	.
CCOc1ccc(Cn2c3ccc(OC)cc3c3nc4ccccc4nc32)cc1	17.0	123.3*	-7.1	-6.5	.	2.8
CC1=NN(c2ccc(Cl)c(C(=O)O)c2)C(=O)/C1=C\c1ccc(-c2ccc(C(=O)O)cc2)o1	.	17.8	0.3	.	-4.6	.
CCN(CC)C(=O)CSc1ncnc2c(-c3cccs3)nsc12	-0.9	-15.2	4.2	9.7	.	47.2*
CC1CCCN(c2nc3ccccc3nc2C(C#N)S(=O)(=O)c2ccccc2)C1 (stereo unspecified)	18.1	146.9*	14.6	9.6	?	23.5
NS(=O)(=O)c1ccc(N=Nc2c(O)c(C(=O)O)cc3ccccc23)cc1	2.2	-6.0	34.8	-0.1	-2.5	-3.0
O=C(CSc1nnc(NC(=O)c2ccccc2Cl)s1)Nc1ccc2c(c1)oc1ccccc12	13.6	-13.9	-1.1	18.2	-2.0	49.2*
O=C1c2ccccc2C(Nc2ccc3c(c2)OCO3)N1Cc1ccc2c(c1)OCO2 (stereo unspecified)	-0.5	-1.3	9.2	-0.3	-2.0	50.2*
O=C(Cc1cc2ccccc2o1)NCc1ccc(F)cc1	-10.1	.	3.9	0.3	2.2	0.8
Cc1nnc(NC(=O)COc2ccc3c(C)cc(=O)oc3c2)s1	-6.9	50.7*	8.8	-2.4	1.3	79.0*
Cc1cc[n+](C2=C([O-])c3ccccc3C(=O)/C2=N\S(=O)(=O)c2cccs2)cc1C	-9.0	-4.1	6.2	-3.9	-33.7*	-30.0
Cc1ccc(N=Nc2c(O)n(CN3CCOCC3)c3ccccc23)cc1	3.2	94.0*	-1.2	4.0	-27.8*	-17.5
